Data published in ChEMBL document CHEMBL5634162, “Cyclohexylalanine-Containing α-Helical Amphipathic Peptide Targets Cardiolipin, Rescuing Mitochondrial Dysfunction in Kidney Injury” (J Med Chem, 2024).
Activity calls are given as the source filed them. The rule behind the calls is not given here. Where a SMILES comes first, the peptide text is derived from it. Bridges are numbered along the chain shown (N, C = ends). Roman numbers before positions name the chains, in order. [ ]: non-standard residue; d: D form. The star is where a group is joined. 5TAMRA = CN(C)c1ccc2c(c1)Oc1cc(N(C)C)ccc1C21OC(=O)c2cc(C(=O)*)ccc21; Cha = N[C@@H](CC1CCCCC1)C(=O)O

Experiments:
[1] = Drug localization in lysosomes of human HeLa cells at 100 nM incubated for 3 hrs by NAO probe based analysis; assay type: ADME, subcellular, Lysosome; conditions: 0.1 µM
Outline: (§1)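 HeLa cells given TAMRA-labelled peptide 100 nM for 3 h and cardiolipin stained with NAO (100 nM, 1 h), with or without 20 μM CCCP for 30 min; LysoTracker 50 nM. Confocal images, Pearson r from five independent images (63×) per condition.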

[2] = system: HeLa; test: Inhibition of H2O2-induced intracellular ROS level in human HeLa cells at EC50 incubated for […] followed by H2O2 addition measured for 10 mins by H2DCFDA probe based analysis; assay type: functional, cell-based; conditions: time 220.0 min
[3] = Drug uptake in CCCP-damaged mitochondria of human HeLa cells at 100 nM incubated for 3 hrs by MitoTracker probe based assay; assay type: ADME; conditions: 0.1 µM
Outline: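 HeLa cells given TAMRA-labelled peptide 100 nM for 3 h with MitoTracker staining; mitochondria damaged with 20 μM CCCP (30 min) or by CCCP during time-lapse confocal imaging. Red/green Pearson r calculated.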

[4] = Drug localization in CCCP-damaged mitochondria of human HeLa cells at 100 nM incubated for 3 hrs by NAO probe based assay; assay type: ADME; conditions: 0.1 µM; outline: as §1
[5] = system: HeLa; test: Induction of antimycin A-reduced ATP production in human HeLa cells incubated for 3 hrs followed by antimycin A addition measured after 3 hrs by luminescence based analysis; assay type: functional, cell-based; conditions: dose 10-20 nM, time 6.0 hrs
Outline: (§2)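 Cellular ATP measured by luminescence with an ATP detection kit after peptide pretreatment.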

[6] = system: HeLa; test: Induction of CCCP-reduced ATP production in human HeLa cells incubated for 3 hrs followed by CCCP addition measured after 1 hr by luminescence based analysis; assay type: functional, cell-based; conditions: dose 5-20 nM, time 4.0 hrs; outline: as §2
[7] = system: HeLa; test: Reversal of H2O2-induced mitochondrial damage in human HeLa cells assessed as formation of long cristae at 50 to 100 nM preincubated for 2 hrs followed by H2O2 addition for 2 hrs by TEM analysis; assay type: functional, cell-based; conditions: dose 50-100 nM, time 4.0 hrs
Outline: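 HeLa cells were pretreated with 50 or 100 nM peptide for 2 h, then exposed to 0.5 mM H2O2 for 2 h. They were fixed in Karnovsky's fixative (pH 7.2), postfixed in osmium, embedded in Spurr's resin and stained with uranyl acetate/lead citrate for TEM. Cristae longer than 0.5 μm were counted from at least 50 mitochondrial images.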

[8] = Drug localization in lysosomes of human HeLa cells expressing endosome markers at 100 nM incubated for 3 hrs by LysoTracker probe based analysis; assay type: ADME, subcellular, Lysosome; conditions: 0.1 µM
Outline: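 HeLa cells expressing early-endosome GFP marker (16 h) given TAMRA-labelled peptide 100 nM for 3 h plus LysoTracker 50 nM; confocal imaging with Pearson correlation.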

[9] = Drug localization in cytosol of human HeLa cells at 100 nM incubated for 3 hrs in presence of CCCP by NAO probe based analysis; assay type: ADME, subcellular; conditions: 0.1 µM; outline: as §1
[10] = system: Epithelial cell; test: Reversal of H2O2-induced mitochondrial dysfunction in human tubular epithelial cells assessed as increase in ECAR level measured for 40 to 60 mins by Seahorse assay; assay type: functional, cell-based; conditions: dose 10-50 nM, time 40-60 min
Outline: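 hTECs were exposed to H2O2 with peptide at 10 or 50 nM (n = 6 per group), then run on a Seahorse XFe96. OCR was read after sequential 2 μM oligomycin, 1 μM FCCP, and 0.5 μM rotenone/antimycin A. ECAR was read after 10 mM glucose, 1 μM oligomycin and 50 mM 2-DG. Glycolytic proton efflux rate was taken as glycoATP production rate.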

[11] = system: Mus musculus; test: Protection against colistin-induced nephrotoxicity in C57BL/6 mouse model assessed as reduction in blood creatinine level at 1 mg/kg, ip administered once every other day measured upto 7 days; assay type: functional, organism-based; conditions: time <= 7.0 day
Outline: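 Male C57BL/6 mice, 7 weeks: colistin 20 mg/kg sc daily for 7 days, peptide 1 mg/kg ip every other day, n = 5 per group. BUN by autoanalyzer and creatinine by modified Jaffe reaction after 7 days; mean ± SEM.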

[12] = system: Mus musculus; test: Protection against colistin-induced nephrotoxicity in C57BL/6 mouse model assessed as reduction in acute tubular necrosis at 1 mg/kg, ip administered once every other day measured after 7 days by […] analysis; assay type: functional, organism-based; conditions: time 7.0 day
Outline: (§3)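 Male C57BL/6 mice, 7 weeks: colistin 20 mg/kg sc daily for 7 days, peptide 1 mg/kg ip once every other day, n = 5 per group. Day-7 kidney sections, citrate antigen retrieval, immunohistochemistry with HRP polymer secondary and hematoxylin counterstain; PAS and Masson's trichrome for damage.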

[13] = system: Mus musculus; test: Protection against colistin-induced nephrotoxicity in C57BL/6 mouse model assessed as reduction in P-21 level at 1 mg/kg, ip administered once every other day measured after 7 days by IHC analysis; assay type: functional, organism-based; conditions: time 7.0 day; outline: as §3
[14] = Toxicity in C57BL/6 mouse model of colistin-induced nephrotoxicity assessed as animal survival at 1 mg/kg, ip administered once every other day measured for 7 days; assay type: organism-based; conditions: in vivo, 168 h, time 7 day
Outline: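 Male C57BL/6 mice got colistin 20 mg/kg SC daily for 7 days, with peptide 1 mg/kg intraperitoneally every other day; groups of n = 5. Survival was tracked by Kaplan–Meier and compared by log-rank (Mantel–Cox) test.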

[15] = system: Mus musculus; test: Protection against colistin-induced nephrotoxicity in C57BL/6 mouse model assessed as appearance of cristae formation in mitochondria of kidney at 1 mg/kg, ip administered once every other day measured after 7 days by TEM analysis; assay type: functional, organism-based; conditions: time 7.0 day
Outline: (§4)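 Male C57BL/6 mice, 7 weeks, given colistin 20 mg/kg sc daily for 7 days with peptide 1 mg/kg ip once every other day, n = 5 per group; kidney mitochondria examined by TEM.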

[16] = system: Mus musculus; test: Protection against colistin-induced nephrotoxicity in C57BL/6 mouse model assessed as appearance of compact cristae in mitochondria of kidney at 1 mg/kg, ip administered once every other day measured after 7 days by TEM analysis; assay type: functional, organism-based; conditions: time 7.0 day; outline: as §4
[17] = system: Epithelial cell; test: Reversal of H2O2-induced IL-1beta mRNA level in human tubular epithelial cells at 10 to 100 nM by qPCR analysis; assay type: functional, cell-based; conditions: dose 10-100 nM
[18] = system: Epithelial cell; test: Reversal of H2O2-induced IL-18 mRNA level in human tubular epithelial cells at 10 to 100 nM by qPCR analysis; assay type: functional, cell-based; conditions: dose 10-100 nM
[19] = system: Mus musculus; test: Protection against […] C57BL/6 mouse model assessed as decrease in cyt C level at 1 mg/kg, ip administered thrice a week prior to induction of bilateral ischemia-reperfusion injury measured after 6 days by IHC analysis; assay type: functional, organism-based; conditions: time 6.0 day
[20] = system: Mus musculus; test: Protection against […] C57BL/6 mouse model assessed as decrease in NGAL level at 1 mg/kg, ip administered thrice a week prior to induction of bilateral ischemia-reperfusion injury measured after 6 days by Western blot analysis; assay type: functional, organism-based; conditions: time 6.0 day
[21] = system: Mus musculus; test: Protection against […] C57BL/6 mouse model assessed as increase in NQO-1 mRNA level at 1 mg/kg, ip administered thrice a week prior to induction of bilateral ischemia-reperfusion injury measured after 6 days by qPCR analysis; assay type: functional, organism-based; conditions: time 6.0 day
[22] = system: Mus musculus; test: Protection against […] C57BL/6 mouse model assessed as decrease in serum BUN level at 1 mg/kg, ip measured after 23 hrs; assay type: functional, organism-based

SMILES: CC(=O)N[C@@H](CC1CCCCC1)C(=O)N[C@H]1CSSC[C@@H](C(=O)N[C@@H](CCCNC(=N)N)C(N)=O)NC(=O)[C@H](CC2CCCCC2)NC(=O)[C@H](CCCNC(=N)N)NC(=O)[C@H](CCCNC(=N)N)NC(=O)[C@H](CC2CCCCC2)NC(=O)[C@H](CC(C)C)NC(=O)[C@H](CCCNC(=N)N)NC(=O)[C@@H](NC(=O)[C@H](CC2CCCCC2)NC(=O)c2ccc3c(c2)C(=O)OC32c3ccc(N(C)C)cc3Oc3cc(N(C)C)ccc32)CSSC[C@@H](C(=O)N[C@@H](CCCNC(=N)N)C(N)=O)NC(=O)[C@H](CC2CCCCC2)NC(=O)[C@H](CCCNC(=N)N)NC(=O)[C@H](CCCNC(=N)N)NC(=O)[C@H](CC2CCCCC2)NC(=O)[C@H](CC(C)C)NC(=O)[C@H](CCCNC(=N)N)NC1=O (I: Ac-[Cha]CRL[Cha]RR[Cha]CR-NH2 / II: 5TAMRA-[Cha]CRL[Cha]RR[Cha]CR-NH2; disulfide I:2-II:9, I:9-II:2)
- Drug uptake [1]: Active
- inhibition [2]: Active
- Drug uptake [3]: Active
- Drug uptake [4]: Active
- Activity [5]: Dose-Dependent Effect
- Activity [6]: Dose-Dependent Effect
- Activity [7]: Active
- Drug uptake [8]: Active
- Drug uptake [9]: Active
- Activity [10]: Dose-Dependent Effect
- Activity [11]: Active
- Activity [12]: Active
- Activity [13]: Active
- Activity [14]: Non-Toxic
- Activity [15]: Active
- Activity [16]: Active
- Activity [17]: Active
- Activity [18]: Active
- Activity [19]: Active
- Activity [20]: Active
- Activity [21]: Active
- Activity [22]: Active
